The source made the active and inactive calls. No cut-off for these calls is given here. Where a SMILES comes first, the peptide text is derived from it.
Experiments:
[1] = test system: T1, Tyrosine-protein phosphatase non-receptor type 11 (Homo sapiens), Q06124 [E76K]; experiment: Activation of human His-tagged SHP2 E76K mutant expressed in Escherichia coli (DE3) Rosetta2 competent cells using p-nitrophenyl phosphate as substrate at 10 uM measured after 30 mins
T1 sequence (whole entry): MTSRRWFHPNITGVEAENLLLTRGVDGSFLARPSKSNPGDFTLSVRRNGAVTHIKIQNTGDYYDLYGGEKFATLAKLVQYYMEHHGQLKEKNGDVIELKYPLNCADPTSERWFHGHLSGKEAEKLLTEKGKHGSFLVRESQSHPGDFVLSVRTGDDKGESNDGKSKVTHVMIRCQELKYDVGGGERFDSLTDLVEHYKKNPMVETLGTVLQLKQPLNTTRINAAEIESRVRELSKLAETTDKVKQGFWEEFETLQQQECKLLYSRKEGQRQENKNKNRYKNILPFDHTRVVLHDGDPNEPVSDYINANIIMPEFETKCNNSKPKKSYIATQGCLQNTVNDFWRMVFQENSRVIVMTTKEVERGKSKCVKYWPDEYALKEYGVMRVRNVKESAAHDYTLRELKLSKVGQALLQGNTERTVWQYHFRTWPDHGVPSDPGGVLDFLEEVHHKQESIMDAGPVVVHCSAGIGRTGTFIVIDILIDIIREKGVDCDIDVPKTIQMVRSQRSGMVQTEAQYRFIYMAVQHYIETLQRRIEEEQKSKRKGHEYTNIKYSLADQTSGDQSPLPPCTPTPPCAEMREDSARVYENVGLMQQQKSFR
Procedure, shortened: (§1)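 Recombinant full-length SHP2 (wild type or mutant), His-tagged, Ni-NTA then anion-exchange and gel-filtration purified; 20 pmol in 200 μL buffer with 20 mM p-nitrophenyl phosphate, basal or stimulated with bisphosphorylated BTAM peptide; 30 min at 30 °C; phosphate release read at 405 nm; three replicates.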

Danio rerio [2] = species: Danio rerio; experiment: Improvement in survival of Shp2a-D61G-injected Zebrafish embryos at 0.3 to 5 uM after 11 hrs post fertilization by stereomicroscopic analysis; format: functional, organism-based; settings: Embryo, dose 0.3-5 µM
Procedure, shortened: (§2)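 One-cell zebrafish embryos microinjected (~1 nL) with 120 ng/μL mRNA for GFP-2A-Shp2-D61G or wild-type Shp2, with or without peptide at final 0.3, 3 or 5 μM (assuming ~500 nL embryo volume); GFP-expressing embryos selected, imaged laterally at 11 hpf by stereomicroscope; ovality as long/short axis ratio; survival followed through development; non-injected embryos as control.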

Homo sapiens [3] = species: Homo sapiens; experiment: Activation of human His-tagged SHP2 F71I mutant expressed in Escherichia coli (DE3) Rosetta2 competent cells using p-nitrophenyl phosphate as substrate at 10 uM measured after 30 mins; procedure, shortened: as §1
Homo sapiens [4] = species: Homo sapiens; experiment: Activation of human His-tagged SHP2 D61H mutant expressed in Escherichia coli (DE3) Rosetta2 competent cells using p-nitrophenyl phosphate as substrate at 10 uM measured after 30 mins; procedure, shortened: as §1
[5] = Stability in DMEM buffer after 3 days by HPLC analysis; format: physicochemical; settings: 72 h, time 3 day
Procedure, shortened: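 Same set-up as serum test but in DMEM, followed 72 h at 37 °C; monitored by HPLC with 5–50% B over 20 min.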

Homo sapiens [6] = species: Homo sapiens; experiment: Activation of human His-tagged SHP2 E76V mutant expressed in Escherichia coli (DE3) Rosetta2 competent cells using p-nitrophenyl phosphate as substrate at 10 uM measured after 30 mins; procedure, shortened: as §1
[7] = Stability in human serum assessed as degradation after 24 hrs by HPLC analysis; format: ADME, cell-free; settings: read-out: Drug degradation
Procedure, shortened: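 Peptide stock in DMSO (5 mg/mL), 20 μL added to 1 mL 25 mM HEPES pH 7.6 plus 250 μL human serum at 37 °C; aliquots taken over 24 h, quenched in ethanol on ice, centrifuged, supernatant analysed by HPLC and HPLC-MS; peptide-buffer-ethanol controls run in parallel.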

Danio rerio [8] = species: Danio rerio; experiment: Reversal of Shp2a-D61G-induced phenotypic defect in Zebrafish at 5 uM by stereomicroscopic analysis; format: functional, organism-based; procedure, shortened: as §2
Homo sapiens [9] = species: Homo sapiens; experiment: Activation of human His-tagged SHP2 A27S mutant expressed in Escherichia coli (DE3) Rosetta2 competent cells using p-nitrophenyl phosphate as substrate at 10 uM measured after 30 mins; procedure, shortened: as §1
Danio rerio [10] = species: Danio rerio; experiment: Reversal of Shp2a-D61G-induced gastrulation defect in Zebrafish assessed as reduction in major/minor axis ratios by stereomicroscopic analysis; format: functional, organism-based; settings: dose 0.3-5 µM; procedure, shortened: as §2
Danio rerio [11] = species: Danio rerio; experiment: Improvement in survival of wild type Shp2a-injected Zebrafish embryos at 3 uM after 11 hrs post fertilization by stereomicroscopic analysis; format: functional, organism-based; settings: Embryo; procedure, shortened: as §2
Danio rerio [12] = species: Danio rerio; experiment: Induction of phenotypic defect in Zebrafish injected with wild type Shp2a at 3 uM measured after 11 hrs post fertilization by stereomicroscopic analysis; format: organism-based; settings: in vivo
Procedure, shortened: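 Wild-type Shp2 mRNA (120 ng/μL) co-injected with peptide at final 3 μM into one-cell zebrafish embryos; GFP-positive embryos imaged laterally at 11 hpf by stereomicroscope; shape scored as long/short axis ratio.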

[13] = Stability in human serum assessed as degradation after 3 hrs by HPLC analysis; format: ADME, cell-free; settings: read-out: Drug degradation
Procedure, shortened: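 Peptide DMSO stock (5 mg/mL) added to 25 mM HEPES pH 7.6 with human serum (1 mL buffer + 250 μL serum) at 37 °C; followed 24 h. Aliquots withdrawn at fixed intervals, quenched in absolute ethanol, 15 min on ice, centrifuged; supernatant analysed by HPLC and HPLC-MS. Peptide/buffer/ethanol samples run in parallel.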

For CC[C@H](C)[C@H](NC(=O)[C@H](Cc1ccc(C(F)(F)P(=O)(O)O)cc1)NC(=O)[C@H](CC(N)=O)NC(=O)[C@H](CC(C)C)NC(=O)CNC(C)=O)C(=O)N[C@@H](CC(=O)O)C(=O)N[C@@H](CC(C)C)C(=O)N[C@@H](CC(=O)O)C(=O)N[C@@H](Cc1c[nH]c2ccccc12)C(N)=O, the Activity [1] was “inactive”, the Activity (Danio rerio [2]) was “Dose-Dependent Effect” and the Activity (Homo sapiens [3]) was “inactive”. For the same compound, the Activity (Homo sapiens [4]) was “inactive”, the Stability [5] was “Stable” and the Activity (Homo sapiens [6]) was “inactive”. The metabolised at 24 h [7] was less than 50%, the Activity (Danio rerio [8]) was “Active” and the Activity (Homo sapiens [9]) was “inactive”. The Activity (Danio rerio [10]) was “Dose-Dependent Effect”, the Activity (Danio rerio [11]) was “inactive” and the Activity (Danio rerio [12]) was “Non-Toxic”.

Compound CC[C@H](C)[C@H](NC(=O)[C@H](C)NC(=O)[C@H](CCCCN)NC(=O)CNC(=O)[C@H](Cc1ccc(O)cc1)NC(=O)[C@H](Cc1ccc(O)cc1)NC(=O)[C@H](CCCCN)NC(=O)[C@H](Cc1ccccc1)NC(=O)[C@@H](N)Cc1c[nH]c2ccccc12)C(=O)N[C@@H](Cc1ccc(O)cc1)C(=O)O (H-WFKYYGKAIY-OH) has a metabolised at 3 h [13] of 100%.

Compound CC[C@H](C)[C@H](NC(=O)[C@H](Cc1ccc(OP(=O)(O)O)cc1)NC(=O)[C@H](CC(N)=O)NC(=O)[C@H](CC(C)C)NC(C)=O)C(=O)N[C@@H](CC(=O)O)C(=O)N[C@@H](CC(C)C)C(=O)N[C@@H](CC(=O)O)C(=O)N[C@@H](Cc1c[nH]c2ccccc12)C(N)=O has a metabolised at 24 h [7] of less than 50%.
